Assay results gathered from unrelated publications.
Protocols differ between the studies behind these lines.
Target: Beta-secretase 1 (BACE1, Homo sapiens, UniProt P56817)
Mode: inhibitor

SMILES | observed | technique | pH | IC50
CC1(c2ccccc2)COCC(N)=N1 (stereo not drawn) | enzyme activity | FRET | pH 5 | 200 µM
CC(C)=CCc1c(O)cc(O)c2c(=O)c(-c3ccc(O)cc3)coc12 | enzyme activity | – | – | 27 µM
CC[C@H](C)[C@H](NC(=O)[C@@H](C[C@H](O)[C@@H](N)COc1ccc(-c2ccc(F)cc2)c(OCCCOC)c1)C(C)C)C(=O)NCc1ccc(Cl)cc1 | enzyme activity | – | pH 4.5 | 0.81 µM
[H]/N=C1\N[C@](C)(c2cccc(Nc3cnc(C4CC4)nc3)c2Cl)CC(=O)N1[C@H]1CCO[C@@H](C)C1 | enzyme activity | FRET | – | > 10 µM
CC[C@H](C[C@H](O)[C@@H](N)COc1ccc(-c2ccc(F)cc2)c(OCCCOC)c1)C(=O)N[C@H](C(=O)NCc1ccc(Cl)cc1)[C@@H](C)CC | enzyme activity | – | pH 4.5 | 1.1 µM
C=C(C)[C@@H]1CCC(C)=C[C@H]1c1c(O)cc2occ(-c3ccc(O)cc3)c(=O)c2c1O (relative stereo) | enzyme activity | – | – | > 200 µM
Cc1cc2cc(c1)C(=O)N[C@H]([C@H](O)CN(Cc1cccc(C(C)C)c1)C(=O)OC(C)(C)C)CCC/C=C/CCCC2=O | enzyme activity in cells | – | – | > 10 µM
CN(C)c1nc(N2CCCC2)nc2ccccc12 | enzyme activity | FRET | pH 5 | 500 µM
COc1ccc2c(c1)OC1Oc3cc(O)cc(O)c3C(=O)C21O (stereo not drawn) | enzyme activity | – | – | 139 µM
